hERG rescue – hERG rescue from dofetilide block, primary screen, cell-based, CHO-hERG, FluxOR thallium flux, dofetilide IC70; 310,000 tested, 0.51% active; Voltage-gated inwardly rectifying potassium channel KCNH2 (Homo sapiens), Q12809; activation (rescue from dofetilide block), less the hit threshold, % at 10 µM; dofetilide IC70 present; AID 1511, 2009;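 active = activation above the mean of controls blocked by dofetilide plus 5 SD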;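 note: thallium influx through hERG after potassium depolarization seen as dye fluorescence rise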
KCNK9 inh – KCNK9 potassium channel inhibitors, primary screen, HEK293 cells, thallium flux. Potassium channel subfamily K member 9 (Homo sapiens), Q9NPC2. 310,000 tested, 1.2% active. B-score at 10 µM. FluxOR thallium flux fluorescence; hits give low values;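 active = ratio B-score over 3 SD below the library mean, with starting fluorescence within 5 SD of its mean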;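 note: negative B-score means less thallium flux so channel inhibition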
Target sequence (Q9NPC2 whole entry, looked up): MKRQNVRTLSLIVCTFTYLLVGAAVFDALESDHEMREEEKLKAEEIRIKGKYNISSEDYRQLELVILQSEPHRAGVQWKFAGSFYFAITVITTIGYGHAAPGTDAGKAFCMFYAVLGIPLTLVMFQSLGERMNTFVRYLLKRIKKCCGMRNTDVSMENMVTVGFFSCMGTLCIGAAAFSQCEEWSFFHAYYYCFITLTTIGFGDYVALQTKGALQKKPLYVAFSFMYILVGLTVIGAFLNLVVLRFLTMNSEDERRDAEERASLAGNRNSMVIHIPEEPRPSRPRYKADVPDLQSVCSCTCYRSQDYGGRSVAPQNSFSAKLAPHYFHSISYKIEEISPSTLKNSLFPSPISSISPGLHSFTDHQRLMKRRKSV
KCNQ1 act – potentiators or activators of KCNQ1 channel, primary screen, cell-based, thallium flux, high-throughput; Potassium voltage-gated channel subfamily KQT member 1 (Homo sapiens), P51787; CHO-K1 KCNQ1, thallium flux FluxOR fluorescence; hits give high values; B-score at 10 µM; 310,000 tested, 0.35% active; AID 2648, 2010;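 active = fluorescence ratio B-score, a plate-corrected score, at least three library SD, with initial intensity B-score within 5 SD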
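Schedule – 37 °C overnight plating, 90-min dark dye load, 20-min compound pretreatment · System – stable KCNQ1 CHO-K1 line · Probe or stimulus – thallium- and potassium-containing depolarizing buffer · Measured by – kinetic FluxOR fluorescence, 10 s baseline plus 110 s post-stimulus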
KCNQ1 inh – inhibitors of human KCNQ1 channel, primary screen, cell-based, thallium flux, high-throughput | Potassium voltage-gated channel subfamily KQT member 1 (Homo sapiens), P51787 | CHO-K1 KCNQ1, FluxOR thallium flux fluorescence; hits give high values | B-score at 10 µM | 310,000 tested, 1.3% active | AID 2642, 2010;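 active = compounds whose thallium flux B-score, printed positive for inhibition, exceeds three library SD while starting fluorescence stays within three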;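 note: channel opened by potassium depolarization with thallium stimulus after 20 min compound exposure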
KCNK3 inh – human KCNK3 channel inhibitors, primary screen, CHO cells, FluxOR thallium flux, B-score. Potassium channel subfamily K member 3 (Homo sapiens), O14649. FluxOR fluorescence; hits give low values. B-score at 10 µM. 340,000 tested, 0.84% active;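 active = B-score under library mean minus 4 SD, starting fluorescence ratio at most library mean plus 5 SD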;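 note: more negative B-score means stronger inhibition of thallium flux through KCNK3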
Kir21 block – inhibitors of mouse Kir2.1 inward-rectifier potassium channel | Inward rectifier potassium channel 2 (Mus musculus), P35561 | HEK293-Kir2.1, FluxOR thallium flux fluorescence; hits give low values | B-score at 10 µM | 310,000 tested, 0.85% active | AID 1672, 2009;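 active = fluorescence ratio B-score at or below minus 3 SD of library scores, with starting-brightness B-score within 2 SD, cut at about -4.2 in these data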;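 note: channel flux triggered by added potassium and thallium sulfate stimulus; B-score of peak minus minimum fluorescence over baseline after thallium stimulus; more negative B-score means stronger Kir2.1 block with less thallium influx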
KCNK9 block conf – KCNK9 potassium channel inhibitors, confirmation, HEK293 cells, thallium flux, duplicate; inhibition, % at 10 µM; FluxOR thallium flux fluorescence; shares compounds with KCNK9 inh; 4,900 tested, 43% active;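 active = thallium signal inhibited by more than 5 SD of the compound-free buffer control wells, on both duplicate plates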;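 note: 0% = assay buffer control wells without compound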
Kir2-1 spec – mouse Kir2.1 channel inhibition, confirmation, selectivity assay for KCNK9 modulator project, cell-based, HEK293, thallium flux. Kir2.1 cells, FluxOR thallium flux fluorescence. 4,900 tested, 4% active. shares compounds with KCNK9 inh. inhibition, % at 10 µM;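 active = thallium signal drop more than 5 SD beyond the mean of the no-compound control wells, seen in both duplicate plates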;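 note: signal is fluorescence rise after thallium addition divided by baseline fluorescence; plate controls were assay buffer only for no effect and full block by chlorpromazine control for full effect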
HEK293 Tl ctr – thallium flux in non-induced HEK293 cells, confirmation, counter-screen for KCNK9 inhibitor project, cell-based, second counter screen, non-induced KCNK9-HEK293. inhibition, % at 10 µM. 4,900 tested, 40% active. FluxOR thallium flux. shares compounds with KCNK9 inh;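 active = thallium signal drop beyond 5 SD of the untreated control mean, on both duplicate plates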;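 note: plate controls were buffer only IC0 wells for no effect and SID17386958 at its maximal inhibitory level for full effect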
KCNK3 confirm – retest of human KCNK3 channel inhibitors, confirmation, CHO cells, FluxOR thallium flux, triplicate | ratio percent of control, % at 10 µM | AID 651638, 2012 | 2,400 tested, 99% active | FluxOR fluorescence; 0% buffer, 100% carvedilol maximal block | shares compounds with KCNK3 inh;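 active = ratio percent of control, averaged over triplicates, above buffer control mean plus 5 SD, cut at about 64% in these data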;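 note: ratio is the fluorescence rise from min to max over baseline after thallium stimulus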
KCNK3 uninduced – thallium flux inhibition in non-induced cells, primary screen, counter-screen for KCNK3 inhibitor project, cell-based, non-induced KCNK3 line, FluxOR thallium, triplicate | shares compounds with KCNK3 inh | non-induced KCNK3 parental cells; hits give low values | thallium flux ratio (lower = more inhibition) at 10 µM | 2,400 tested, 40% active;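 active = thallium flux ratio, averaged over three wells, more than 5 SD below the buffer control mean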;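 note: host cells are CHO cells without KCNK3 induction; ratio is peak minus trough fluorescence over baseline then normalized to buffer controls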
Numbers without * were called inactive; i = inactive; nt = not tested or not shown. In the library only some 3.7% were active in any assay of this set; here they are far more common.

SMILES	hERG rescue	KCNK9 inh	KCNQ1 act	KCNQ1 inh	KCNK3 inh	Kir21 block	KCNK9 block conf	Kir2-1 spec	HEK293 Tl ctr	KCNK3 confirm	KCNK3 uninduced
O=C1CC(c2ccco2)CC(O)=C1C=Nc1cc(Cl)ccc1Cl (stereo not given)	-4	i	i	i	i	0.04	nt	nt	nt	nt	nt
CCN1CC2=C(OC(N)=C(C#N)C2c2cccs2)/C(=C\c2cccs2)C1 (stereo not given)	-8	-8.7*	i	i	i	-0.47	28%*	i	26%*	130*	0.12*
CCOc1ccccc1NC(=O)c1ccc2ccccc2c1	-8	-11*	i	i	-9.7*	0.52	64%*	i	32%*	113*	i
CCOC(=O)C1=C(CSc2nc(CC)c(C)cc2C#N)OC(N)=C(C#N)C1c1ccc(OC)cc1 (stereo not given)	-9	-9.7*	i	i	-9.2*	0.86	54%*	i	45%*	112*	0.15*
Cc1ccccc1CN1CCN(S(=O)(=O)c2cccc3nsnc23)CC1	-6	i	i	i	i	1.1	i	i	i	nt	nt
CC(C)C(=O)NC(=S)Nc1ccc(S(=O)(=O)NC2CCCCC2)cc1	-13	i	i	i	i	-1.9	nt	nt	nt	nt	nt
CCCCCc1cc(O)c2c(C)cc(=O)oc2c1	-15	i	i	i	i	-0.48	nt	nt	nt	nt	nt
CC(C(=O)NC1C=CS(=O)(=O)C1)N1C(=O)/C(=C\c2ccccc2)SC1=S (stereo not given)	-9	i	i	i	i	-1.6	nt	nt	nt	nt	nt
O=C(NC1CCCC1)C(=O)N(Cc1cccnc1)C(C(=O)NC1CCCC1)c1ccco1 (stereo not given)	1	i	i	i	i	0	nt	nt	nt	nt	nt
COc1ccccc1NC(=O)c1ccc(NC(=O)CN(C)Cc2ccccc2F)cc1	-21	-9.1*	i	i	-11*	1	36%*	i	i	97*	i
CCCCn1c(C)cc(C)c(S(=O)(=O)c2ccccc2C)c1=O	-2	i	i	i	i	-1.1	nt	nt	nt	nt	nt
CN(CC1CCN(CCc2cccc(C(F)(F)F)c2)CC1)C(=O)c1ccc(F)cc1	-2	i	i	i	i	-0.04	i	i	i	nt	nt
COc1cc(NC(=O)COC(=O)CNC(=O)C2CCCCC2)cc(OC)c1	nt	nt	nt	nt	i	nt	nt	nt	nt	nt	nt
CC1CCN(Cc2nc(-c3ccccc3)no2)CC1	-11	i	i	i	i	-0.76	nt	nt	nt	nt	nt
CC(Oc1ccc(Cl)cc1Cl)c1nc(-c2ccc(NC(=O)c3ccco3)cc2)no1 (stereo not given)	-10	-13*	i	i	-8.8*	1.5	53%*	i	34%*	121*	0.15*
Cc1onc(-c2ccccc2Cl)c1C(=O)N(Cc1nc(-c2ccccc2)no1)C1CCCCC1	-10	-9.7*	i	i	i	0.94	30%*	i	32%*	90*	0.15*
Cc1cccc(C(=O)NC(=S)Nc2cccc3nc(C)ccc23)c1	-7	i	i	i	i	-0.28	i	i	i	nt	nt
Cc1ccccc1C(=O)NCCNC(=O)c1cnccn1	-9	i	i	i	i	-0.13	nt	nt	nt	nt	nt
CN(C(=O)CC1C(=O)NCCN1Cc1ccc(F)c(F)c1)C1CCCCC1 (stereo not given)	-9	i	i	i	i	-0.89	nt	nt	nt	nt	nt
O=C(NCc1ccc2c(c1)OCO2)c1ccc(-c2ccc(Cl)cc2)o1	-6	-8.6*	i	i	-8.9*	-0.44	27%*	i	26%*	140*	0.12*
CC(C)(c1ccccc1)c1ccc(OCCn2cnc3ccccc3c2=O)cc1	-10	i	i	i	-13*	-0.77	i	i	40%*	73*	0.15*
O=C(CSCC(=O)N1CCCCC1)Nc1nc(-c2ccc(Cl)s2)cs1	-10	i	i	i	i	0.11	i	i	i	nt	nt
C[C@H](NC(=O)c1ccccc1Cl)C(=O)OCc1cn2cc(Cl)ccc2n1	-6	i	i	i	i	0.98	nt	nt	nt	nt	nt
CCOn1c(=O)c(-c2cccc3ccccc23)[n+]([O-])c2ccccc21	-10	i	i	i	i	-0.68	nt	nt	nt	nt	nt
O=C1CCCCC1CCc1ccncc1 (stereo not given)	nt	nt	nt	nt	i	nt	nt	nt	nt	nt	nt
CN(c1ccccc1)S(=O)(=O)c1cccc2ccccc12	-6	-9*	i	i	-10*	-3	39%*	i	30%*	113*	i
Cc1ccc(C(OCC(O)CN2CCCCC2)c2ccccc2)cc1 (stereo not given)	-8	i	i	i	i	-2.5	nt	nt	nt	nt	nt
COc1ccc(-n2nc(C(=O)NCC(=O)Nc3cc(OC)ccc3OC)c3ccccc3c2=O)cc1	-4	-14*	i	i	-11*	0.17	i	i	i	89*	i
Cc1cn(C2OC(COC(=O)c3ccccc3)C(OC(=O)c3ccccc3)C2OC(=O)c2ccccc2)c(=O)[nH]c1=O (stereo not given)	-17	-10*	i	i	-11*	2.8	38%*	i	34%*	103*	0.16*
CN(C)/C=N/c1nc(-c2ccc3ccccc3c2)cs1	-7	i	i	i	i	1.2	i	i	i	nt	nt

High-throughput results: PubChem BioAssay, Johns Hopkins Ion Channel Center
